Test results as given in ChEMBL document CHEMBL1649105, “Development of Selective LH Receptor Agonists by Heterodimerization with a FSH Receptor Antagonist” (ACS Med Chem Lett, 2011).
Active and inactive are the calls of the source. The rule behind the calls is not given here.

Columns and labels:
[1] = biological target: T1, Follicle-stimulating hormone receptor (Homo sapiens, UniProt P23945); test: Agonist activity at human FSHR receptor expressed in CHO-K1 cells assessed as stimulation of luciferase activity by CRE-driven luciferase reporter gene assay; format: functional, cell-based
T1 sequence (P23945 whole entry): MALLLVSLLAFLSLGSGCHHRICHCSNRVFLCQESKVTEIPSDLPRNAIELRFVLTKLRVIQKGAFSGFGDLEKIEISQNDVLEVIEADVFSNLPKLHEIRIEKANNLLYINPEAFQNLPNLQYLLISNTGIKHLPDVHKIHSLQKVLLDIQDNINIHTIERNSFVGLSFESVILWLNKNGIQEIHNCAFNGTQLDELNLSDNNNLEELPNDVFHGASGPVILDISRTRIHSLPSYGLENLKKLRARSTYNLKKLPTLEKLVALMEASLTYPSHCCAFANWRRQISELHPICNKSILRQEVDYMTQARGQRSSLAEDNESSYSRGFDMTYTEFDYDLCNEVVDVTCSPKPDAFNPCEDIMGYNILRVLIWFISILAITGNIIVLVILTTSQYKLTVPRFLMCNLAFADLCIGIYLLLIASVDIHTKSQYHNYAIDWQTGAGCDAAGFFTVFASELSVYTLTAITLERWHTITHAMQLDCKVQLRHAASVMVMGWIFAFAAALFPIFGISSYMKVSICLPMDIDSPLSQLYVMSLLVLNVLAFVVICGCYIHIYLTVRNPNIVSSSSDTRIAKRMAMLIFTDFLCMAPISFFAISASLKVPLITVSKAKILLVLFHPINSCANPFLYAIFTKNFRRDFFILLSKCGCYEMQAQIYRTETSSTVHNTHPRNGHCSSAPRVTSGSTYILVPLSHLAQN
Summary of the method: (§1)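 EC50 or IC50 values were fitted from concentration–effect curves. Data come from two independent experiments, each run in duplicate, with SD generally below 0.3.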

[2] = biological target: T2, Lutropin-choriogonadotropic hormone receptor (Homo sapiens, UniProt P22888); test: Antagonist activity at human LH receptor expressed in CHO-K1 cells assessed as inhibition of LH-induced luciferase activity by CRE-driven luciferase reporter gene assay; format: functional, cell-based
[3] = biological target: T1, Follicle-stimulating hormone receptor; test: Antagonist activity at human FSHR receptor expressed in CHO-K1 cells assessed as inhibition of FSH-induced luciferase activity by CRE-driven luciferase reporter gene assay relative to control
[4] = biological target: T2, Lutropin-choriogonadotropic hormone receptor; test: Agonist activity at human LH receptor expressed in CHO-K1 cells assessed as stimulation of luciferase activity by CRE-driven luciferase reporter gene assay; format: functional, cell-based; summary of the method: as §1
[5] = biological target: T3, Follicle-stimulating hormone receptor (Homo sapiens) (UniProt P23945); test: Antagonist activity at human FSHR receptor expressed in CHO-K1 cells assessed as inhibition of FSH-induced luciferase activity at 10 uM by CRE-driven luciferase reporter gene assay relative to control
T3 sequence (whole entry): T1 sequence (P23945 whole entry)

[6] = biological target: T3, Follicle-stimulating hormone receptor (Homo sapiens); test: Agonist activity at human FSHR receptor expressed in CHO-K1 cells assessed as stimulation of luciferase activity at 10 uM by CRE-driven luciferase reporter gene assay relative to control; format: functional, cell-based
[7] = biological target: T3, Follicle-stimulating hormone receptor (Homo sapiens); test: Agonist activity at human FSHR receptor expressed in CHO-K1 cells assessed as stimulation of luciferase activity by CRE-driven luciferase reporter gene assay relative to control; format: functional, cell-based

T2 sequence (P22888 whole entry): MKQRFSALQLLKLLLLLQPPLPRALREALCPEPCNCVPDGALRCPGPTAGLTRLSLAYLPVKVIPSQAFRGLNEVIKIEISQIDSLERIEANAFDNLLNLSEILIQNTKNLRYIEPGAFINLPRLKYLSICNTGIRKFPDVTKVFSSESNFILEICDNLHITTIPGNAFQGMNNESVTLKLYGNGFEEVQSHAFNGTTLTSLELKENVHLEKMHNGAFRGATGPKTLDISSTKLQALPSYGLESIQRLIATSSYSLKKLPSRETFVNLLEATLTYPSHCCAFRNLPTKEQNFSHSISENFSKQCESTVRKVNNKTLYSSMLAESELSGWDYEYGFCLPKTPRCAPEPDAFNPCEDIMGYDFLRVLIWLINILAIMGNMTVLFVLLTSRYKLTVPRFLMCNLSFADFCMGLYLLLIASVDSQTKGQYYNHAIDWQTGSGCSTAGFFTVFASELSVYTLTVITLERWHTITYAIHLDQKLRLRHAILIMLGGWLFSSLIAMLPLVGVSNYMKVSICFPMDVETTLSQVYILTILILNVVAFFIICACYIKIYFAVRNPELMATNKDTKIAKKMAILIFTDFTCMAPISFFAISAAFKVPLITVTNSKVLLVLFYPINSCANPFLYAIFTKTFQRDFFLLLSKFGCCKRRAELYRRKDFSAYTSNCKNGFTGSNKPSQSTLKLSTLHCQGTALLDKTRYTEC

| EC50 ([1]; cho-k1) | inhibition [2] | IC50 ([3]; read-out: IC50) [µM] | EC50 ([4]; read-out: EC50) [µM] | Imax [5] [%] | Emax [6] [%] | IC50 ([3]; cho-k1) | EC50 ([4]; cho-k1) | EC50 ([1]; read-out: EC50) [µM] | Emax [7] [%] | Compound |
| --- | --- | --- | --- | --- | --- | --- | --- | --- | --- | --- |
| Not Active | inactive | 1.66 | 0.061 | 65 |  |  |  |  |  | CSc1nc(-c2cccc(NCC(=O)NCc3cn(CCOCCOCCOCCn4cc(COc5ccc([C@@]6(C)CC(C)(C)N(C(C)=O)c7ccc(NC(=O)c8ccc(-c9ccccc9)cc8)cc76)cc5)nn4)nn3)c2)c2c(N)c(C(=O)NC(C)(C)C)sc2n1 |
|  | inactive |  | 0.039 |  | 39 | Not Active |  |  |  | CSc1nc(-c2cccc(NCC(=O)NCc3cn(CCOCCOCCOCCOCCn4cc(COc5ccc([C@]6(C)CC(C)(C)N(C(C)=O)c7ccc(NC(=O)c8ccc(-c9ccccc9)cc8)cc76)cc5)nn4)nn3)c2)c2c(N)c(C(=O)NC(C)(C)C)sc2n1 |
| Not Active | inactive | 1.02 | 0.055 | 72 |  |  |  |  |  | CSc1nc(-c2cccc(NCC(=O)NCc3cn(CCOCCOCCOCCOCCn4cc(COc5ccc([C@@]6(C)CC(C)(C)N(C(C)=O)c7ccc(NC(=O)c8ccc(-c9ccccc9)cc8)cc76)cc5)nn4)nn3)c2)c2c(N)c(C(=O)NC(C)(C)C)sc2n1 |
|  | inactive |  | 0.08 |  | 44 | Not Active |  |  |  | CSc1nc(-c2cccc(NCC(=O)NCc3cn(CCOCCn4cc(COc5ccc([C@]6(C)CC(C)(C)N(C(C)=O)c7ccc(NC(=O)c8ccc(-c9ccccc9)cc8)cc76)cc5)nn4)nn3)c2)c2c(N)c(C(=O)NC(C)(C)C)sc2n1 |
| Not Active | inactive | 0.039 |  |  |  |  | Not Active |  |  | C#CCOc1ccc([C@@]2(C)CC(C)(C)N(C(C)=O)c3ccc(NC(=O)c4ccc(-c5ccccc5)cc4)cc32)cc1 |
| Not Active | inactive | 0.324 |  |  |  |  | Not Active |  |  | CC(=O)N1c2ccc(NC(=O)c3ccc(-c4ccccc4)cc3)cc2[C@@](C)(c2ccc(OCc3cn(CCOCCOCCN=[N+]=[N-])nn3)cc2)CC1(C)C |
|  | inactive |  | 0.001 |  |  | Not Active |  | 0.126 | 78 | C#CCNC(=O)CNc1cccc(-c2nc(SC)nc3sc(C(=O)NC(C)(C)C)c(N)c23)c1 |
|  | inactive |  | 0.024 |  | 43 | Not Active |  |  |  | CSc1nc(-c2cccc(NCC(=O)NCc3cn(CCn4cc(COc5ccc([C@]6(C)CC(C)(C)N(C(C)=O)c7ccc(NC(=O)c8ccc(-c9ccccc9)cc8)cc76)cc5)nn4)nn3)c2)c2c(N)c(C(=O)NC(C)(C)C)sc2n1 |
| Not Active | inactive |  | 0.027 | 75 |  |  |  |  |  | CSc1nc(-c2cccc(NCC(=O)NCc3cn(CCOCCn4cc(COc5ccc([C@@]6(C)CC(C)(C)N(C(C)=O)c7ccc(NC(=O)c8ccc(-c9ccccc9)cc8)cc76)cc5)nn4)nn3)c2)c2c(N)c(C(=O)NC(C)(C)C)sc2n1 |
|  | inactive |  | 0.005 |  |  | Not Active |  | 0.397 | 81 | CSc1nc(-c2cccc(NCC(=O)NCc3cn(CCOCCOCCN=[N+]=[N-])nn3)c2)c2c(N)c(C(=O)NC(C)(C)C)sc2n1 |
|  | inactive |  | 0.057 |  | 31 | Not Active |  |  |  | CSc1nc(-c2cccc(NCC(=O)NCc3cn(CCOCCOCCOCCn4cc(COc5ccc([C@]6(C)CC(C)(C)N(C(C)=O)c7ccc(NC(=O)c8ccc(-c9ccccc9)cc8)cc76)cc5)nn4)nn3)c2)c2c(N)c(C(=O)NC(C)(C)C)sc2n1 |
| Not Active | inactive |  | 0.01 | 65 |  |  |  |  |  | CSc1nc(-c2cccc(NCC(=O)NCc3cn(CCn4cc(COc5ccc([C@@]6(C)CC(C)(C)N(C(C)=O)c7ccc(NC(=O)c8ccc(-c9ccccc9)cc8)cc76)cc5)nn4)nn3)c2)c2c(N)c(C(=O)NC(C)(C)C)sc2n1 |
|  | inactive |  | 0.075 |  | 18 | Not Active |  |  |  | CSc1nc(-c2cccc(NCC(=O)NCc3cn(CCOCCOCCn4cc(COc5ccc([C@]6(C)CC(C)(C)N(C(C)=O)c7ccc(NC(=O)c8ccc(-c9ccccc9)cc8)cc76)cc5)nn4)nn3)c2)c2c(N)c(C(=O)NC(C)(C)C)sc2n1 |
| Not Active | inactive | 0.92 | 0.043 | 73 |  |  |  |  |  | CSc1nc(-c2cccc(NCC(=O)NCc3cn(CCOCCOCCn4cc(COc5ccc([C@@]6(C)CC(C)(C)N(C(C)=O)c7ccc(NC(=O)c8ccc(-c9ccccc9)cc8)cc76)cc5)nn4)nn3)c2)c2c(N)c(C(=O)NC(C)(C)C)sc2n1 |
